The record followed here is paper PMC5480311 (ACS infectious diseases, 2016).

One test has as its target UL54 (Human cytomegalovirus, UniProt P08546). Kind of test: DNA synthesis by UL54 alone, filter binding assay. It is filed as biochemical. In outline:
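Basal DNA synthesis by UL54 alone, without UL44, was measured by filter-binding assay across test compound concentrations. Signal is given relative to no compound, and error bars are standard errors of the mean.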

Another test has as its target UL54/UL44 DNA polymerase (Human cytomegalovirus, UniProt P16790). Kind of test: Long-chain DNA synthesis by UL54−UL44. In kind it is biochemical. In short, it runs like this:
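UL54 with UL44 was used to make long-chain DNA products, and their formation was followed across a dose series of test compound, with product lanes compared. Signal is expressed relative to the no-compound reaction, and error bars are standard errors of the mean.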

For test [1], the target named is UL44 binding to full-length UL54 (Human cytomegalovirus, UniProt P16790). Kind of test: UL54−UL44 interaction assay by biolayer interferometry. In outline:
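Biolayer interferometry measured UL44 binding to full-length UL54 in the presence of test compound. Signal is given relative to binding without compound, and error bars are standard errors of the mean.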
Background: In BLI a coated tip is dipped into the sample, and binding shifts an interference pattern.

The next test concerns the target UL44−P54 interaction (Human cytomegalovirus, UniProt P16790). Kind of test: FP assay of UL44−P54 interaction. In kind it is binding. The conditions noted are these: IC50, inhibition of P54−UL44 interaction, incubation time 20 min or beyond. In outline: (§1)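 Fluorescence polarization assays of each protein–peptide pair: UL44–P54 (GST-fused UL44ΔC290 with fluorescently labelled P54), UL42–P30 and PCNA–p21. Test compound was pre-incubated for set times, up to 60 min, before FP was read. Normalized mP relative to the no-inhibitor control was plotted against compound concentration. Error bars are standard errors of the mean.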

For the next test, the target named is UL42−P30 interaction (Human herpesvirus 1, UniProt P10226). As to the kind of experiment: FP assay of UL42−P30 interaction. In kind it is binding, herpes simplex virus-1. In outline:
as §1

In test [2] the target is UL44 K60A−P54 interaction (Human cytomegalovirus, UniProt P16790, K60A). As to the kind of experiment: FP assay of mutant UL44 K60A−P54 interaction. It is filed as binding. Conditions: read-out: inhibition of UL44 K60A−P54 interaction.
Another test deals with PCNA−P21 interaction (Homo sapiens, UniProt P12004). As to the kind of experiment: FP assay of PCNA−P21 interaction. In kind it is binding. The conditions noted are these: incubation up to 60 min, not meaningfully changed. In short, it runs like this:
as §1

Chain of PCNA−P21 interaction (P12004 whole entry): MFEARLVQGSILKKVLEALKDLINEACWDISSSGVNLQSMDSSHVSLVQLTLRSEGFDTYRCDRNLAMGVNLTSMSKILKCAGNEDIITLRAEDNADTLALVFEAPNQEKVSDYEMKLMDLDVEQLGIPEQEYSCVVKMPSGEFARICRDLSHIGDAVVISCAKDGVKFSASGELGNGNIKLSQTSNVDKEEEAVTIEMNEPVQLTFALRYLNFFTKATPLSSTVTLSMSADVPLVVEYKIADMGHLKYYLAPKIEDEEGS

Broadly, the IC50 is the concentration needed to halve the response being measured. A high value points to lower potency. One may read the inhibition as the drop in the measured response relative to a control, in per cent. Consider `CSc1scc2c1C(=O)C(=CN(C)C)CC2` [SGM8], for which the IC50 on UL54 is more than 100 µM; against UL54/UL44 DNA polymerase, 3.2 µM; in test [1], 4.5 µM; on UL44−P54 interaction, 2 µM; against UL42−P30 interaction, approximately 20 µM. In addition, at UL42−P30 interaction (incubation time extended to 60 min), the “change of inhibition of P30−UL42 interaction on longer incubation” value is recorded as “only slightly increased”. Further, the inhibition at 20 µM in test [2] was less than 50%. In addition, the “inhibition of P21−PCNA interaction” value on PCNA−P21 interaction is listed as “very weak inhibition”.
